Bioassay records deposited in PubChem by several laboratories.
TbHK1 inh: blocks Trypanosoma brucei hexokinase 1 activity | recombinant TbHK1, G6PDH-coupled NADH A340 | hit rate 0.11% among 220,000 | AID 1430 | inhibition, % at 10 µM;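 active = inhibition of 50% or more in the single-dose primary screen; inactive = inhibition below 50%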
EP2 mod: EP2 receptor (human) modulation. induction, % at 25 µM. EP2-expressing cells, cAMP HTRF FRET, PGE2 co-stimulation. P43116. AID 940. hit rate 0.83% among 260,000;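 active = compounds whose cAMP rise, as percent of the full-agonist control response, exceeds 60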;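 note: rat C6 glioma line stably carrying human EP2 under a CMV promoter; the protocol text gives 20 µM as final concentration; 100% = response of wells given 1 µM PGE2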
Target sequence (P43116 whole entry, looked up): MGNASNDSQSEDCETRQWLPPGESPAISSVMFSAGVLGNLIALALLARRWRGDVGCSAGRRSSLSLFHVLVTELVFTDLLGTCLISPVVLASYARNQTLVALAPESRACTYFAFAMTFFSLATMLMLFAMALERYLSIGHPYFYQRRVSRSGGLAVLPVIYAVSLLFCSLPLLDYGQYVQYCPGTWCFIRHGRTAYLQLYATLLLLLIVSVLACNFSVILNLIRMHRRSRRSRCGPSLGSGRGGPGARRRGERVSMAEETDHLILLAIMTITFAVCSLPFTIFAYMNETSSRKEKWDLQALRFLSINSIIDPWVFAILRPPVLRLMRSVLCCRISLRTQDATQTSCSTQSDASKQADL
EP2 antag: EP2 receptor (human) inhibition. C6 glioma cells expressing human EP2, cAMP TR-FRET; cells stimulated with saturating PGE2. AID 1422. inhibition, % at 25 µM. hit rate 0.52% among 260,000;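 active = percent inhibition above 40 after rounding to a whole number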;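 note: rat C6 glioma host cells with rolipram phosphodiesterase inhibitor present; the protocol text gives 20 µM as final concentration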
MT stabilizer: stabilizes microtubules in HeLa cells. HeLa tubulin immunostaining HCS, 24 h; share of cells brighter than vehicle mean+2SD. % tubulin-high responders, % at 10 µM. hit rate 0.83% among 200,000. AID 2205;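 active = plate Z-score above 3 for both tubulin-high and condensed-nucleus cell shares, with cell loss under 80%, at 10 µM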;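 note: anti alpha tubulin signal scored within the nucleus-defined area of each cell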
bCat nuc transl: alters nuclear translocation of beta-catenin in HeLa cells | immunofluorescence imaging | nuclear translocation activity, % at 5 µM | hit rate 0.3% among 190,000;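 active = nuclear translocation activity above 50% at 5 µM, with a well cell count of 50 or more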;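 note: per-cell ratio of nuclear to cytoplasmic median beta-catenin stain intensity; plate controls were DMSO negative control for no effect and GSK-3 inhibitor IX positive control for full effect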
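Signal – beta-catenin immunofluorescence imaging with DAPI · Test system – human HeLa cell line · Dosing – 5 µM primary single dose, 0.1% DMSO, 0.02–20 µM confirmation series · Measure – % activation, nuclear-to-cytoplasmic median beta-catenin signal ratio per cell · Incubation – 24 h compound exposure at 37°C, 5% CO2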
HMGR II inh: inhibitors of class II HMG-CoA reductase from Enterococcus faecalis; inhibition, % at 10 µM; hit rate 0.41% among 190,000; AID 1066; purified E. faecalis HMGR, NADPH absorbance 340 nm kinetic;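 active = inhibition above a set limit, the median over all tested compounds plus 3 SD, cut at about 9.5% in these data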;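 note: enzyme runs in reverse so mevalonate oxidation gives rising NADPH absorbance; 0% = complete reaction with DMSO and 100% = background rate lacking mevalonate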
EP2 cAMP induct: human EP2 receptor cAMP induction, negative in counter-screens. calls only at 20 µM (by protocol). C6 glioma EP2 cells, cAMP HTRF induction; plus low (about EC15) PGE2 agonist. shares compounds with EP2 mod. hit rate 47% among 1,300. AID 1080;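 active = cAMP induction above 50% in the main assay while under 30% in all four parallel counter assays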;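 note: rat C6 glioma cells stably expressing human EP2 receptor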
An asterisk follows results filed as active; i = inactive; / = not tested or not shown; + = active, no number; ! = repeats disagree. Compounds with a hit are over-represented: about 2.4% of the library has one in this group of screens.

SMILES | TbHK1 inh | EP2 mod | EP2 antag | MT stabilizer | bCat nuc transl | HMGR II inh | EP2 cAMP induct
N#Cc1cc2cc3c(cc2nc1SCC(=O)Nc1ccc2c(c1)OCCO2)OCCO3 | / | 58 | 23 | / | / | / | /
Cc1cc2cc3c(cc2nc1SCC(=O)OC(C)C)OCO3 | -8 | 68* | / | 1 | 4 | -3 | +
Cc1ccc(/C=C2/NC(=O)N(Cc3ccccc3)C2=O)s1 | -1 | -19 | 6 | 2 | 2 | 2 | /
COc1ccc(-c2nc3c(c(=O)[nH]c(=O)n3Cc3ccccc3)n2Cc2ccccc2)cc1 | 3 | 74* | 4 | 2 | 1 | 2 | +
O=c1c(-c2ccc(O)cc2)coc2cc(O)cc(O)c12 | -35 | 8 | 10 | / | 0 | / | /
FC(F)(F)c1cc(CO[C@H]2CCCN[C@H]2c2ccccc2)cc(C(F)(F)F)c1 | / | 68* | 14 | / | / | / | i
COc1ccc(Cn2c(-c3ccc(OC)cc3)nc3ccccc32)cc1 | -3 | 67* | / | 3 | -2 | 1 | i
COc1ccccc1NC(=O)c1c(C)oc2c1CCCC2 | 3 | 79* | 20 | 2 | 0 | -3 | i
CCOc1ccc(-c2n[nH]c(=S)o2)cc1 | -4 | 22 | 3 | 2 | 6 | 1 | /
Nc1nc(Cc2ccccc2)nc(Cc2ccccc2)c1-c1ccccc1 | / | 67* | 39 | / | / | / | i
CCOC(=O)C1=C(CC)Nc2ccccc2N=C1NC(=O)CCNC(C)=O | -2 | 11 | 0 | 4 | -2 | 0 | /
CC1(c2ccccc2)CC(c2ccccc2)=Nc2nonc2N1 (stereo not given) | 38 | 34 | 14 | 6 | -2 | -1 | /
CCOC(=O)c1c(C)[nH]c(C=O)c1Cc1cccc(Cl)c1 | -1 | 69* | 7 | 4 | -1 | 1 | i
O=C(O)Cn1cc(CN2CCc3c(nc(N4CCCCC4)[nH]c3=O)C2)c2ccccc21 | / | 10 | / | / | / | / | /
Cc1cc(C)c(O)c(Cc2cccc(Cc3cc(C)cc(C)c3O)c2O)c1 | / | 23 | 36 | / | / | / | /
Cc1cccc(NC2=NC(=S)N(c3ccc(C(=O)O)cc3)C23CCCCC3)c1 | -3 | 97* | / | 3 | -2 | -2 | +
COc1cccc(OC)c1C(=O)Nc1nc2ccc(F)cc2s1 | / | -41 | 9 | / | / | / | /
CC(C)(C)C1CCC(OC(=O)c2cncc(Br)c2)CC1 (stereo not given) | -8 | 12 | 7 | 4 | 3 | -9 | /
COc1cc2c(cc1OC)C(c1cccs1)N(C(=O)c1ccc(S(=O)(=O)N(C)C)cc1)CC2 (stereo not given) | -18 | 3 | 6 | / | -1 | / | /
COc1cccc(CC(=O)N2CCC(C(=O)c3cccnc3)CC2)c1 | / | -22 | / | / | / | / | /
CCOc1ccc2nc(SCC(=O)Nc3ncc(C)s3)c(C#N)cc2c1 | / | -38 | 14 | / | / | / | /
C=C(C)Cn1c(C)cc(C)c(S(=O)(=O)c2cccc(C)c2)c1=O | 11 | 90* | 6 | 4 | 0 | -7 | +
CN1C(=O)c2ccccc2OC1(C)Cc1ccccc1 (stereo not given) | -6 | 11 | 9 | 3 | -1 | -9 | /
O=C(OCc1ccc(Cl)cc1)c1ccccc1C(=O)c1ccccc1 | 8 | 70* | 3 | 2 | -3 | 5 | +
COc1ccc(C2=Nn3c(nnc3-c3ccccn3)SC2)cc1OC | -29 | 42 | 2 | 5 | 1 | -1 | /
SMILES | TbHK1 inh | EP2 mod | EP2 antag | MT stabilizer | bCat nuc transl | HMGR II inh | EP2 cAMP induct
O=c1c2c(n3nnnc3n1-c1ccccc1)-c1ccccc1CC21CCCC1 | 3 | 73* | 20 | 1 | -8 | -8 | +
COc1ccc(NCc2nnc(SCc3c(F)cccc3Cl)n2C)cc1 | / | -36 | 6 | / | / | / | /
COc1ccc(-n2c(SCC(=O)Nc3cccc(C)c3)nc3sc(C)c(C)c3c2=O)cc1 | / | 11 | 23 | / | / | / | /
CCOC(=O)c1c(NC(=O)c2ccn(CC)n2)sc2c1CCCC2 | -15 | 60 | 11 | 2 | 3 | -5 | i
Cn1c(N2CCC(C(=O)NCCCN3CCOCC3)CC2)nc2ccccc21 | / | -18 | 6 | / | / | / | /
CCCCc1nc(Cl)c(CN2CCc3c(nc(N4CCC(C)CC4)[nH]c3=O)C2)[nH]1 | / | -3 | / | / | / | / | /
Cc1ccc(-c2csc(Nc3ccc(C(=O)O)cc3)[n+]2Cc2ccccc2)cc1 | 13 | 76* | 4 | 2 | -1 | -1 | +
Cc1cccc(Oc2sc(C(=O)c3ccccc3)c(N)c2C#N)c1 | 2 | 72* | 8 | 3 | / | 1 | i
CC(=O)c1ccc2c(c1)C1C=CCC1C(c1ccc(S(=O)(=O)N3CCOCC3)cc1)N2 (stereo not given) | -28 | -43 | 26 | 2 | 2 | 0 | /
CC1(C)Cc2c(C#N)c(N3CCCC3)nc(-c3ccco3)c2CO1 | -5 | 76* | 11 | 2 | / | -2 | i
O=C(c1ccco1)N(CC1CCCO1)c1nc(-c2ccccc2)cs1 (stereo not given) | -7 | 66* | 10 | 2 | 1 | -7 | i
CC(C)OC(=O)CSc1nc(Cc2ccccc2)nc2ccccc12 | -2 | 74* | 7 | 2 | 0 | -2 | +
COc1cc(SC#N)ccc1N=Cc1c(O)n(-c2ccccc2)c(=O)[nH]c1=O | / | -84 | 13 | / | / | / | /
O=c1oc2c(CN3CCOCC3)c(O)ccc2c2c1CCC2 | -34 | 13 | 4 | 6 | -3 | 1 | /
CC(Cc1ccccc1)NC(=O)C1(c2ccccc2)CCOCC1 (stereo not given) | -4 | 69* | 11 | 2 | -1 | -1 | i
COC(=O)c1c(NC(=O)Cc2cccs2)sc2c1CCC(C)C2 (stereo not given) | 32 | 51 | 22 | 4 | -2 | -5 | i
Cc1ccccc1C1(O)CCN(C(=O)c2cc(-c3cnn(C)c3)n[nH]2)CC1 | / | -26 | 3 | / | / | / | /
CCN(CC)C(=O)c1nn(-c2ccccc2)c2c1C1CCC2(C)C1(C)C (stereo not given) | -1 | 72* | 7 | 5 | -1 | -4 | i
Cc1ccc(NC(=O)CSc2nc3ccc(C)cc3cc2C#N)cc1 | / | 26 | 14 | / | / | / | /
COc1ccc(C2=Nn3c(nnc3-c3ccc(OC)cc3)SC2)cc1 | -7 | 92* | 5 | 29* | / | -3 | +
CCCCC(=O)C1CCN(Cc2ccccc2)CC1 | -1 | 106* | 8 | 3 | 0 | -1 | i
COc1cc(/C=C\c2[nH]c(=O)[nH]c(=O)c2[N+](=O)[O-])ccc1OCc1ccc(C)cc1 | / | -79 | 4 | / | / | / | /
CCOC(=O)c1c(C)[nH]c(C(=O)NNC(=O)c2ccccc2)c1C | 2 | -22 | 7 | 1 | 1 | 0 | /
CCc1ccc(C2=Nn3c(nnc3-c3cccs3)SC2)cc1 | -3 | 89* | 15 | 3 | 0 | -10 | +
